Reference: ChEMBL document CHEMBL1144182, “Antimicrobial and cytotoxic arylazoenamines. Part III: antiviral activity of selected classes of arylazoenamines” (Bioorg Med Chem, 2008)
The source made the active and inactive calls. No rule for the calls is given here.

Experiments:
[1] = test system: Vesicular stomatitis virus; assay: Antiviral activity against VSV infected in Vero76 cells assessed as reduction in virus plaque formation after 4 days by MTT assay; assay type: functional, organism-based; conditions: Vero 76
[2] = test system: Vaccinia virus; assay: Antiviral activity against VV infected in Vero76 cells assessed as reduction in virus plaque formation after 4 days by MTT assay; assay type: functional, organism-based; conditions: Orthopoxvirus vaccinia; Vero 76
[3] = test system: Bovine viral diarrhea virus 1; assay: Antiviral activity against BVDV infected in MDBK cells assessed as protection against virus-induced cytopathogenicity after 4 days by MTT assay; assay type: functional, organism-based; conditions: Bovine viral diarrhea virus isolates and strains, 96 h
Procedure, shortened: (§1)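 MDBK (BVDV) or BHK-21 (YFV) cells were seeded at 3 × 10^4 or 5 × 10^4 cells/well respectively and grown overnight to confluent monolayers at 37 °C in 5% CO2. Monolayers were infected at m.o.i. 0.01 in serum-free medium. After 1 h, MEM Earle's with 1% FCS was added, with or without serial compound dilutions. After 3–4 days at 37 °C, viability was read by MTT. EC50 was taken as 50% protection from virus-induced cytopathogenicity.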

[4] = Cytotoxicity against mock-infected african green monkey Vero76 cells assessed as reduction in cell viability after 96 hrs by MTT assay; assay type: cell-based, Vero; conditions: chlorocebus sabaeus
[5] = Cytotoxicity against mock-infected human MT4 cells assessed as reduction in cell viability after 96 hrs by MTT assay; assay type: cell-based
Procedure, shortened: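 Exponentially growing MT-4 cells seeded at 1 × 10^5 cells/mL in RPMI-1640 with 10% FCS, penicillin and streptomycin, with or without serial compound dilutions. Incubated at 37 °C, 5% CO2; viability read by MTT after 96 h. CC50 is the concentration reducing mock-infected cell viability by 50%.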

[6] = test system: Coxsackievirus B2; assay: Antiviral activity against CVB2 infected in Vero76 cells assessed as reduction in virus plaque formation after 4 days by MTT assay; assay type: functional, organism-based; conditions: Enterovirus B, Vero 76, 96 h
[7] = Cytotoxicity against mock-infected BHK cells assessed as reduction in cell viability after 96 hrs by MTT assay; assay type: cell-based, Mesocricetus auratus; conditions: hamster
Procedure, shortened: (§2)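 Cytotoxicity run in parallel with the antiviral assays. MDBK seeded at 6 × 10^5 and BHK at 1 × 10^6 cells/mL in maintenance medium with or without serial compound dilutions. Incubated 48–96 h at 37 °C, 5% CO2, then viability read by MTT. CC50 is the concentration reducing mock-infected cell viability by 50%.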

[8] = test system: Respiratory syncytial virus; assay: Antiviral activity against RSV infected in Vero76 cells assessed as reduction in virus plaque formation after 4 days by MTT assay; assay type: functional, organism-based; conditions: human respiratory syncytial virus, Vero 76, 96 h
[9] = Cytotoxicity against mock-infected MDBK cells assessed as reduction in cell viability after 96 hrs by MTT assay; assay type: cell-based, Bos taurus; conditions: cattle; procedure, shortened: as §2
[10] = test system: Human immunodeficiency virus 1; assay: Antiviral activity against HIV1 infected in MT4 cells assessed as virus-induced cytopathogenicity after 4 days; assay type: functional, organism-based
[11] = test system: Poliovirus 1; assay: Antiviral activity against Sb1 virus infected in Vero76 cells assessed as reduction in virus plaque formation after 4 days by MTT assay; assay type: functional, organism-based; conditions: Enterovirus C, Sabin, Vero 76, 96 h
[12] = test system: Yellow fever virus; assay: Antiviral activity against YFV infected in BHK21 cells assessed as protection against virus-induced cytopathogenicity after 4 days by MTT assay; assay type: functional, organism-based; conditions: BHK-21, 96 h; procedure, shortened: as §1

| SMILES | Activity [1] | Activity [2] | EC50 [3] [µM] | CC50 at 96 h [4] [µM] | CC50 at 96 h [5] [µM] | EC50 [6] [µM] | CC50 at 96 h [7] [µM] | EC50 [8] [µM] | CC50 at 96 h [9] [µM] | Activity [10] | EC50 [11] [µM] | EC50 [12] [µM] |
| --- | --- | --- | --- | --- | --- | --- | --- | --- | --- | --- | --- | --- |
| Fc1ccccc1N1CCN(/C=C/N=N/c2ccccc2)CC1 | inactive | inactive | > 10 | 34 | 32 | 6 | 62 | 6 | 10 | inactive | > 34 | > 62 |
| Clc1ccc(/N=N\C2=C3CCCCN3CCC2)cc1Cl | inactive | inactive | > 30 | > 100 | 35 | 38 | 54 | > 100 | 30 | inactive | > 100 | > 54 |
| CN1CCC/C1=C\N=N\c1ccc(Br)cc1 | inactive | inactive | 11 | > 100 | 23 | 36 | > 100 | 20 | > 100 | inactive | > 100 | > 100 |
| FC(F)(F)c1cc(/N=N/C=C2\CCCN2Cc2ccccc2)ccc1Cl | inactive | inactive | > 14 | 80 | 20 | 30 | 22 | > 80 | 14 | inactive | > 80 | > 22 |
| Clc1cccc(N2CCN(/C=C/N=N/c3ccccc3)CC2)c1 | inactive | inactive | > 7 | 11 | 19 | > 11 | 47 | 5 | 7 | inactive | > 11 | 10 |
| Clc1ccc(/N=N/C=C/N2CCCC2)cc1 | inactive | inactive | > 30 | 22 | 61 | 4 | > 100 | > 22 | 30 | inactive | > 22 | 46 |
| CN1C=C(/N=N/c2c(F)c(F)c(F)c(F)c2F)CCC1 | inactive | inactive | > 100 | > 100 | > 100 | > 100 | > 100 | > 100 | > 100 | inactive | > 100 | > 100 |
| O=[N+]([O-])c1cc(/N=N\C2=C3CCCCN3CCC2)ccc1Cl | inactive | inactive | 18 | 100 | 33 | 51 | 10 | 75 | 18 | inactive | > 100 | > 10 |
| Clc1cccc(/N=N\C2=C3CCCCN3CCC2)c1 | inactive | inactive | > 20 | 60 | 16 | 22 | 46 | 18 | 20 | inactive | > 60 | > 46 |
| Clc1ccccc1N1CCN(/C=C/N=N/c2ccccc2)CC1 | inactive | inactive | > 13 | 14 | 16 | 5 | 69 | 5 | 13 | inactive | > 14 | > 69 |
